Data from ChEMBL document CHEMBL3621107, “Ring fusion strategy for synthesis and lead optimization of sulfur-substituted anthra[1,2-c][1,2,5]thiadiazole-6,11-dione derivatives as promising scaffold of antitumor agents” (Eur J Med Chem, 2015).

Assays:
Format in all cases: functional
[1] = test system: Malme-3M; experiment: Cytotoxicity against human MALME-3M cells assessed as cell growth at 10 uM after 48 hrs by SRB assay relative to control; conditions: read-out: Activity
Method in brief: (§1)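 First-stage NCI-60 screen by the NCI Developmental Therapeutics Program. Each compound was tested once at a single concentration of 10 μM against the 60-cell-line panel. Growth percentage was reported for each cell line.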

[2] = test system: SK-MEL-2; experiment: Cytotoxicity against human SK-MEL-2 cells assessed as cell growth at 10 uM after 48 hrs by SRB assay relative to control; conditions: SK-MEL-2, 48 h, read-out: Activity
Method in brief: (§2)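 First-stage NCI DTP one-dose screen against the 60 human tumour cell line panel. Compounds were tested at a single 10 μM level, and results are given as growth percentage.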

[3] = test system: SK-MEL-5; experiment: Cytotoxicity against human SK-MEL-5 cells assessed as cell growth at 10 uM after 48 hrs by SRB assay relative to control; conditions: SK-MEL-5, 48 h, read-out: Activity; method in brief: as §2
[4] = test system: UACC-62; experiment: Cytotoxicity against human UACC62 cells assessed as cell growth at 10 uM after 48 hrs by SRB assay relative to control; conditions: UACC-62, 48 h, read-out: Activity
Method in brief: (§3)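 NCI-60 one-dose screen run by NCI DTP: each cell line exposed to a single 10 µM dose, and percentage growth recorded against untreated growth.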

[5] = test system: IGROV-1; experiment: Cytotoxicity against human IGROV1 cells assessed as cell growth at 10 uM after 48 hrs by SRB assay relative to control; conditions: IGROV-1, 48 h, read-out: Activity; method in brief: as §1
[6] = test system: OVCAR-3; experiment: Cytotoxicity against human OVCAR3 cells assessed as cell growth at 10 uM after 48 hrs by SRB assay relative to control; conditions: OVCAR-3, 48 h, read-out: Activity; method in brief: as §2
[7] = test system: OVCAR-4; experiment: Cytotoxicity against human OVCAR4 cells assessed as cell growth at 10 uM after 48 hrs by SRB assay relative to control; conditions: OVCAR-4, 48 h, read-out: Activity; method in brief: as §2
[8] = test system: 786-0; experiment: Cytotoxicity against human 786-0 cells assessed as cell growth at 10 uM after 48 hrs by SRB assay relative to control; conditions: 786-0, 48 h, read-out: Activity; method in brief: as §1
[9] = test system: CAKI-1; experiment: Cytotoxicity against human Caki1 cells assessed as cell growth at 10 uM after 48 hrs by SRB assay relative to control; conditions: CAKI-1, 48 h, read-out: Activity; method in brief: as §1
[10] = test system: RXF 393; experiment: Cytotoxicity against human RXF393 cells assessed as cell growth at 10 uM after 48 hrs by SRB assay relative to control; conditions: RXF 393, 48 h, read-out: Activity; method in brief: as §2
[11] = test system: TK-10; experiment: Cytotoxicity against human TK10 cells assessed as cell growth at 10 uM after 48 hrs by SRB assay relative to control; conditions: TK-10, 48 h, read-out: Activity; method in brief: as §3
[12] = test system: MDA-MB-231; experiment: Cytotoxicity against human MDA-MB-231 cells assessed as cell growth at 10 uM after 48 hrs by SRB assay relative to control; conditions: MDA-MB-231, 48 h, read-out: Activity; method in brief: as §2
[13] = Cytotoxicity against human Hs578T cells assessed as cell growth at 10 uM after 48 hrs by SRB assay relative to control; conditions: Hs-578T, read-out: Activity; method in brief: as §1
[14] = test system: T47D; experiment: Cytotoxicity against human T47D cells assessed as cell growth at 10 uM after 48 hrs by SRB assay relative to control; conditions: read-out: Activity; method in brief: as §3
[15] = test system: MDA-MB-468; experiment: Cytotoxicity against human MDA-MB-468 cells assessed as cell growth at 10 uM after 48 hrs by SRB assay relative to control; conditions: MDA-MB-468, 48 h, read-out: Activity; method in brief: as §2
[16] = test system: CCRF-CEM; experiment: Cytotoxicity against human CCRF-CEM cells assessed as cell growth at 10 uM after 48 hrs by SRB assay relative to control; conditions: read-out: Activity; method in brief: as §1
[17] = test system: HL-60(TB); experiment: Cytotoxicity against human HL-60(TB) cells assessed as cell growth at 10 uM after 48 hrs by SRB assay relative to control; conditions: HL-60, 48 h, read-out: Activity
Method in brief: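 NCI Developmental Therapeutics Program 60-cell-line screen, first stage: a single dose of 10 μM against the panel, reported as percentage growth.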

[18] = test system: MOLT-4; experiment: Cytotoxicity against human MOLT4 cells assessed as cell growth at 10 uM after 48 hrs by SRB assay relative to control; conditions: MOLT-4, 48 h, read-out: Activity; method in brief: as §2
[19] = Cytotoxicity against human EKVX cells assessed as cell growth at 10 uM after 48 hrs by SRB assay relative to control; conditions: read-out: Activity; method in brief: as §1
[20] = test system: NCI-H322M; experiment: Cytotoxicity against human NCI-H322M cells assessed as cell growth at 10 uM after 48 hrs by SRB assay relative to control; conditions: read-out: Activity; method in brief: as §2
[21] = test system: NCI-H460; experiment: Cytotoxicity against human NCI-H460 cells assessed as cell growth at 10 uM after 48 hrs by SRB assay relative to control; conditions: NCI-H460, 48 h, read-out: Activity; method in brief: as §2
[22] = test system: COLO 205; experiment: Cytotoxicity against human COLO205 cells assessed as cell growth at 10 uM after 48 hrs by SRB assay relative to control; conditions: COLO 205, 48 h, read-out: Activity; method in brief: as §1
[23] = test system: HCT-15; experiment: Cytotoxicity against human HCT15 cells assessed as cell growth at 10 uM after 48 hrs by SRB assay relative to control; conditions: HCT-15, 48 h, read-out: Activity; method in brief: as §1
[24] = test system: SF-268; experiment: Cytotoxicity against human SF268 cells assessed as cell growth at 10 uM after 48 hrs by SRB assay relative to control; conditions: SF-268, 48 h, read-out: Activity; method in brief: as §2
[25] = test system: SF-295; experiment: Cytotoxicity against human SF295 cells assessed as cell growth at 10 uM after 48 hrs by SRB assay relative to control; conditions: SF-295, 48 h, read-out: Activity; method in brief: as §2
[26] = test system: SNB-75; experiment: Cytotoxicity against human SNB75 cells assessed as cell growth at 10 uM after 48 hrs by SRB assay relative to control; conditions: SNB-75, 48 h, read-out: Activity; method in brief: as §3
[27] = test system: LOX IMVI; experiment: Cytotoxicity against human LOXIMVI cells assessed as cell growth at 10 uM after 48 hrs by SRB assay relative to control; conditions: read-out: Activity; method in brief: as §1
[28] = test system: OVCAR-5; experiment: Cytotoxicity against human OVCAR5 cells assessed as cell growth at 10 uM after 48 hrs by SRB assay relative to control; conditions: OVCAR-5, 48 h, read-out: Activity; method in brief: as §2
[29] = test system: NCI/ADR-RES; experiment: Cytotoxicity against human NCI/ADR-RES cells assessed as cell growth at 10 uM after 48 hrs by SRB assay relative to control; conditions: read-out: Activity; method in brief: as §2
[30] = test system: ACHN; experiment: Cytotoxicity against human ACHN cells assessed as cell growth at 10 uM after 48 hrs by SRB assay relative to control; conditions: read-out: Activity; method in brief: as §1
[31] = test system: HT-29; experiment: Cytotoxicity against human HT-29 cells assessed as cell growth at 10 uM after 48 hrs by SRB assay relative to control; conditions: HT-29, 48 h, read-out: Activity; method in brief: as §1

Compound	growth at 10 µM [1]	growth at 10 µM [2]	growth at 10 µM [3]	growth at 10 µM [4]	growth at 10 µM [5]	growth at 10 µM [6]	growth at 10 µM [7]	growth at 10 µM [8]	growth at 10 µM [9]	growth at 10 µM [10]	growth at 10 µM [11]	growth at 10 µM [12]	growth at 10 µM [13]	growth at 10 µM [14]	growth at 10 µM [15]	growth at 10 µM [16]	growth at 10 µM [17]	growth at 10 µM [18]	growth at 10 µM [19]	growth at 10 µM [20]	further results
O=C1c2ccccc2C(=O)c2c1cc(Sc1ccccc1)c1nsnc21	106%	112%	85.7%	86.3%	84.4%	96.7%	57.8%	110%	89%	114%	143%	66.7%	95.9%	93.2%	87.3%	15.7%	83.9%	31.1%	97.8%	101%	growth at 10 µM [21]: 101%; growth at 10 µM [22]: 118%; growth at 10 µM [23]: 93.9%; growth at 10 µM [24]: 102%; growth at 10 µM [25]: 106%; growth at 10 µM [26]: 96.1%; growth at 10 µM [27]: 42%
O=C1c2ccccc2C(=O)c2c1cc(Cl)c1nsnc21	97.1%	0.21%	72.5%	72.9%	52.5%	49.9%	-75%	102%	96.5%	71.9%	134%	-23.4%	72.5%	-54.6%	-88.3%	-41.8%	1.87%	-34.1%	82.2%	108%	growth at 10 µM [21]: 100%; growth at 10 µM [22]: 99.1%; growth at 10 µM [23]: 96.8%; growth at 10 µM [24]: 37%; growth at 10 µM [25]: 109%; growth at 10 µM [26]: 85.2%; growth at 10 µM [27]: 10.2%
Cc1cccc(C)c1Sc1cc2c(c3nsnc13)C(=O)c1ccccc1C2=O	73.7%	67.5%	70.2%	91.7%	66.4%	1%	4%	115%	61%	76.2%	119%	30.6%	82.4%	66.8%	45.9%	34.8%	47.8%	32.6%	82.4%	83.8%	growth at 10 µM [28]: 114%; growth at 10 µM [29]: 59.7%; growth at 10 µM [30]: 83.2%; growth at 10 µM [21]: 87.4%; growth at 10 µM [22]: 98.8%; growth at 10 µM [23]: 47.5%; growth at 10 µM [31]: 97.7%; growth at 10 µM [24]: 79.5%; growth at 10 µM [25]: 91.1%; growth at 10 µM [26]: 69.4%; growth at 10 µM [27]: 44.6%
